In ChEMBL document CHEMBL1142702, “Dynamic receptor-based pharmacophore model development and its application in designing novel HIV-1 integrase inhibitors” (J Med Chem, 2005):

The molecules below were run against T1, Human immunodeficiency virus type 1 integrase (Human immunodeficiency virus 1, UniProt Q7ZJM1) (assay: Concentration to inhibit strand transfer of wild type Human immunodeficiency virus-1 integrase).
Method in brief: (§1)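 Recombinant wild-type IN, 200 nM final, preincubated with inhibitor at 30 °C for 30 min. 20 nM 5′-32P-labeled 21-mer duplex substrate then added for 1 h. Quenched with formamide loading dye. 19-mer or strand-transfer product fraction gave percent inhibition. IC50 from log concentration versus percent inhibition.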

`CCN(CC)c1ccc(/C=N/Nc2nonc2N)c(O)c1` and `CCOC(=O)C(=O)NCc1ccc(/C=C2/N=C(C)C(C(=O)OCC)=C2O)o1` cannot be ordered by IC50: greater than 100 µM for the first, greater than 100 µM for the second.

Going from `O=C(O)c1cc(NS(=O)(=O)c2ccc(NCc3ccccc3)c([N+](=O)[O-])c2)cc(C(=O)O)c1` to `O=C(Nc1ccc(Cc2ccc(NC(=O)c3cccc([N+](=O)[O-])c3)c(C(=O)O)c2)cc1C(=O)O)c1cccc([N+](=O)[O-])c1`, the IC50 falls from 66 µM to 13 µM (5.1-fold).

Going from `C/C(CC(=O)Nc1c(C)cc(C)cc1C)=N\NC(=O)c1ccc(O)cc1O` to `COC(=O)C1=C(O)/C(=C\c2ccc(CNC(=O)C(=O)Nc3ccc(C)cc3)o2)N=C1C`, the IC50 falls from 150 µM to 81 µM (1.9-fold). The second is the more potent here.

First: COC(=O)c1sccc1NC(=O)c1ccc(C(=O)Nc2ccsc2C(=O)OC)cc1
Second: O=C(Nc1ccc(Cc2ccc(NC(=O)c3cccs3)c(C(=O)O)c2)cc1C(=O)O)c1cccs1
The IC50 of the first is 2.6-fold higher: 97 µM for the first, 38 µM for the second.

`CCOc1ccc2[nH]c(SCC(=O)Nc3cc(C(=O)O)cc(C(=O)O)c3)nc2c1` and `O=C(Nc1ccc(Cc2ccc(O)c(NC(=O)c3ccccc3F)c2)cc1O)c1ccccc1F` cannot be ordered by IC50: greater than 100 µM for the first, greater than 100 µM for the second.

What follows are molecules tested against T1, Human immunodeficiency virus type 1 integrase (assay: Concentration to inhibit strand transfer of soluble mutant (F185K, C280S) of wild type Human immunodeficiency virus-1 integrase).
Method in brief: (§2)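 Integrase (200 nM final) is preincubated with inhibitor for 30 min at 30 °C in buffer with MOPS pH 7.2, HEPES pH 7.5, 7.5 mM MnCl2, 50 mM NaCl, BSA, DTT, 2-mercaptoethanol, glycerol, EDTA and 10% DMSO. Then 20 nM 5′-32P-labelled 21-mer duplex substrate is added for 1 h, and the reaction is quenched with formamide/EDTA dye. The fraction converted to 19-mer (3′-processing) or to strand-transfer products gives percent inhibition, and IC50 comes from log concentration versus percent inhibition.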

Going from `CCc1cc(/C=N/CC/N=C/c2cc(CC)sc2S)c(S)s1` to `Cc1ccc(NC(=O)C(=O)NCc2ccc(/C=N\NC(=O)C(=O)Nc3cc(Cl)ccc3C)o2)cc1C`, the IC50 rises from 6 µM to 70 µM (12-fold). The first is the more potent here.

`O=C(NCc1cccc(CNC(=O)C(=O)NCc2ccco2)c1)C(=O)NCc1ccco1` and `O=C(Nc1ccc(Cc2ccc(O)c(NC(=O)c3ccccc3F)c2)cc1O)c1ccccc1F` are within 1.5-fold of each other in IC50: 40 µM for the first, 33 µM for the second.

The molecules below were run against T1, Human immunodeficiency virus type 1 integrase (assay: Concentration to inhibit 3' processing of soluble mutant (F185K, C280S) of wild type Human immunodeficiency virus-1 integrase).
Method in brief: as §2

`CCc1cc(/C=N/CC/N=C/c2cc(CC)sc2S)c(S)s1` and `Cc1ccc(NC(=O)C(=O)NCc2ccc(/C=N\NC(=O)C(=O)Nc3cc(Cl)ccc3C)o2)cc1C` cannot be ordered by IC50: greater than 100 µM for the first, 510 µM for the second.

Compared with `O=C(NCc1cccc(CNC(=O)C(=O)NCc2ccco2)c1)C(=O)NCc1ccco1`, `O=C(Nc1ccc(Cc2ccc(O)c(NC(=O)c3ccccc3F)c2)cc1O)c1ccccc1F` is 4.9-fold lower in IC50: 1000 µM for the first, 205 µM for the second. The second is the more potent here.

These molecules were tested against T1, Human immunodeficiency virus type 1 integrase (assay: Concentration to inhibit strand transfer of wild type Human immuno deficiency virus-1 integrase).
Method in brief: as §1

Going from `CCc1cc(/C=N/CC/N=C/c2cc(CC)sc2S)c(S)s1` to `COc1cc(/C=N/NC(=O)c2cc(C3CC3)[nH]n2)ccc1O`, the IC50 rises from 21 µM to greater than 100 µM.

`COc1ccc(C(=O)Nc2ccc(Cc3ccc(NC(=O)c4ccc(OC)cc4)c(O)c3)cc2O)cc1` and `COc1ccc(NS(=O)(=O)c2cccc(C(=O)Nc3ccccc3C(=O)O)c2)cc1` cannot be ordered by IC50: greater than 100 µM for the first, 300 µM for the second.

Going from `O=C(NCc1cccc(CNC(=O)C(=O)NCc2ccco2)c1)C(=O)NCc1ccco1` to `O=C(NCc1ccco1)c1cc(C(=O)NCc2ccco2)cc(C(=O)NCc2ccco2)c1`, the IC50 falls from greater than 100 µM to 8 µM.

First: O=C(N/N=C/c1ccc(O)cc1O)c1cc(C2CC2)[nH]n1
Second: COc1ccc2[nH]c(SCC(=O)Nc3ccc(O)c(C(=O)O)c3)nc2c1
The IC50 of the first is lower: 43 µM for the first, greater than 100 µM for the second. The first is the more potent here.

`O=C(c1ccccc1)c1ccc(OCC(O)COc2ccc(C(=O)c3ccccc3)c(O)c2)cc1O` and `CCOC(=O)c1cc(C(=O)OCC)c(SCC(=O)Nc2ccc(Br)cc2)nc1O` cannot be ordered by IC50: greater than 100 µM for the first, greater than 100 µM for the second.

Compared with `COC(=O)c1cc(NS(=O)(=O)c2ccc(NCc3cccnc3)c(N)c2)cc(C(=O)OC)c1`, `O=C(O)c1cc(NS(=O)(=O)c2ccc(NCCCN3CCOCC3)c([N+](=O)[O-])c2)cc(C(=O)O)c1` is lower in IC50: greater than 100 µM for the first, 100 µM for the second. The second is the more potent here.

Molecule `Cc1ccc(NC(=O)C(=O)NCc2ccc(/C=N\NC(=O)C(=O)Nc3cc(Cl)ccc3C)o2)cc1C` has an IC50 greater than 100 µM.

These molecules were tested against T1, Human immunodeficiency virus type 1 integrase (assay: Concentration to inhibit 3' processing of wild type Human immunodeficiency virus-1 integrase).
Method in brief: as §1

`CCN(CC)c1ccc(/C=N/Nc2nonc2N)c(O)c1` and `CCOC(=O)C(=O)NCc1ccc(/C=C2/N=C(C)C(C(=O)OCC)=C2O)o1` cannot be ordered by IC50: greater than 100 µM for the first, greater than 100 µM for the second.

First: O=C(O)c1cc(NS(=O)(=O)c2ccc(NCc3ccccc3)c([N+](=O)[O-])c2)cc(C(=O)O)c1
Second: O=C(Nc1ccc(Cc2ccc(NC(=O)c3cccc([N+](=O)[O-])c3)c(C(=O)O)c2)cc1C(=O)O)c1cccc([N+](=O)[O-])c1
The IC50 of the first is higher: greater than 100 µM for the first, 15 µM for the second. The second is the more potent here.

`C/C(CC(=O)Nc1c(C)cc(C)cc1C)=N\NC(=O)c1ccc(O)cc1O` and `COC(=O)C1=C(O)/C(=C\c2ccc(CNC(=O)C(=O)Nc3ccc(C)cc3)o2)N=C1C` cannot be ordered by IC50: greater than 1000 µM for the first, greater than 100 µM for the second.

Going from `COC(=O)c1sccc1NC(=O)c1ccc(C(=O)Nc2ccsc2C(=O)OC)cc1` to `O=C(Nc1ccc(Cc2ccc(NC(=O)c3cccs3)c(C(=O)O)c2)cc1C(=O)O)c1cccs1`, the IC50 falls from greater than 100 µM to 63 µM. The second is the more potent here.

`CCOc1ccc2[nH]c(SCC(=O)Nc3cc(C(=O)O)cc(C(=O)O)c3)nc2c1` and `O=C(Nc1ccc(Cc2ccc(O)c(NC(=O)c3ccccc3F)c2)cc1O)c1ccccc1F` cannot be ordered by IC50: greater than 100 µM for the first, greater than 100 µM for the second.

Each molecule was assayed against T1, Human immunodeficiency virus type 1 integrase (assay: Concentration to inhibit 3' processing of wild type Human immuno deficiency virus-1 integrase).
Method in brief: as §1

`CCc1cc(/C=N/CC/N=C/c2cc(CC)sc2S)c(S)s1` and `COc1cc(/C=N/NC(=O)c2cc(C3CC3)[nH]n2)ccc1O` cannot be ordered by IC50: greater than 100 µM for the first, greater than 100 µM for the second.

`COc1ccc(C(=O)Nc2ccc(Cc3ccc(NC(=O)c4ccc(OC)cc4)c(O)c3)cc2O)cc1` and `COc1ccc(NS(=O)(=O)c2cccc(C(=O)Nc3ccccc3C(=O)O)c2)cc1` cannot be ordered by IC50: greater than 100 µM for the first, 355 µM for the second.

Going from `O=C(NCc1cccc(CNC(=O)C(=O)NCc2ccco2)c1)C(=O)NCc1ccco1` to `O=C(NCc1ccco1)c1cc(C(=O)NCc2ccco2)cc(C(=O)NCc2ccco2)c1`, the IC50 falls from greater than 100 µM to 37 µM.

`O=C(N/N=C/c1ccc(O)cc1O)c1cc(C2CC2)[nH]n1` and `COc1ccc2[nH]c(SCC(=O)Nc3ccc(O)c(C(=O)O)c3)nc2c1` cannot be ordered by IC50: 177 µM for the first, greater than 100 µM for the second.

`O=C(c1ccccc1)c1ccc(OCC(O)COc2ccc(C(=O)c3ccccc3)c(O)c2)cc1O` and `CCOC(=O)c1cc(C(=O)OCC)c(SCC(=O)Nc2ccc(Br)cc2)nc1O` cannot be ordered by IC50: greater than 100 µM for the first, greater than 100 µM for the second.

`COC(=O)c1cc(NS(=O)(=O)c2ccc(NCc3cccnc3)c(N)c2)cc(C(=O)OC)c1` and `O=C(O)c1cc(NS(=O)(=O)c2ccc(NCCCN3CCOCC3)c([N+](=O)[O-])c2)cc(C(=O)O)c1` cannot be ordered by IC50: greater than 100 µM for the first, 140 µM for the second.

`Cc1ccc(NC(=O)C(=O)NCc2ccc(/C=N\NC(=O)C(=O)Nc3cc(Cl)ccc3C)o2)cc1C` was tested, and the IC50 was greater than 100 µM.
